Assay outcomes from PubChem BioAssay.
PMI act satM6P: activators of human phosphomannose isomerase at near-saturating mannose 6-phosphate; coupled PMI enzyme assay, resazurin fluorescence, 20 min; hits give high values; 1 = untreated enzyme, 0 = substrate-free blank; activation factor at 20 µM; P34949; 0.34% of 190,000 active; AID 1216;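 active = activation factor of 2 or more at 20 µM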
Target sequence (P34949 whole entry, looked up): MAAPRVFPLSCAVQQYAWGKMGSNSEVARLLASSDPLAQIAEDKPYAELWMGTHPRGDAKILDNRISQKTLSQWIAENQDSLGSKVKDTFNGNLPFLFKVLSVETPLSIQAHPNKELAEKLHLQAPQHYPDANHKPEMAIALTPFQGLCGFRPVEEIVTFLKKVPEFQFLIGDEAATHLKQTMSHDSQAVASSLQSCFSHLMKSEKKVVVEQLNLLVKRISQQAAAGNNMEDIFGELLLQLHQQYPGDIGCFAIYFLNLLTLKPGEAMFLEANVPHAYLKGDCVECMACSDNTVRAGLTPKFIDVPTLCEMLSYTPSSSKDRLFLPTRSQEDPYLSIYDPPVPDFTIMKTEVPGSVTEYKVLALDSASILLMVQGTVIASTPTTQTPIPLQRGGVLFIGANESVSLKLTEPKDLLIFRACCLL
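Technique: Diaphorase-driven resazurin-to-resorufin fluorescence, excitation 544, emission 590 nm | Assay system: Human PMI in coupled enzyme assay | Times: Enzyme reaction with compound 20 min at room temperature | Medium: HEPES-buffered pH 7.4 with magnesium and detergent | Reagent: Mannose-6-phosphate 1.0 mM (near-saturating) plus 0.22 mM NADP+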
PMI act: phosphomannose isomerase (human) activation. 0.005% of 190,000 active. AID 1214. purified human PMI, coupled resazurin fluorescence, 20 min; hits give high values; 1 = vehicle control, 0 substrate-free wells. activation factor at 20 µM. P34949;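 active = activation factor of 2 or more at 20 µM, relative to plate controls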
HCT116 PTEN-null: growth suppressors of cells with PTEN tumor suppressor deletion | HCT116 PTEN-null viability, CellTiter-Glo, 60 h; hits give low values | viability, % at 10 µM | 1.2% of 140,000 active | AID 827;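 active = viability at or below a set limit, 4 SD under the median of all tested compounds, cut at about 3.7% in these data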;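 note: PTEN knockout HCT116 line with beta catenin targeted HCT116 as companion control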
HCT116 bCat-KO: beta-catenin-lacking colon tumor cell growth suppression. HCT116 beta-catenin knockout viability, CellTiter-Glo, 60 h; hits give low values. viability, % at 10 µM. 1.5% of 140,000 active;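 active = viability at or under a set limit, the compound median less 4 SD, cut at about 6% in these data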;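 note: 0% = Hyamine 1622 control at 20 µM and 100% = untreated cell control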
Lmaj promast: inhibitors of Leishmania major promastigote growth | Leishmania major promastigotes, resazurin fluorescence viability | AID 1063 | inhibition, % at 10 µM | 9% of 200,000 active; in the data active = inhibition above about 50%;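 note: promastigotes grown with compound for 44 hours at 28 °C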
* marks the source's active call; other numbers are inactive results; . = no result given. This is a sample that favours compounds with a hit; in the whole collection about 9.6% have one here.

SMILES	PMI act satM6P	PMI act	HCT116 PTEN-null	HCT116 bCat-KO	Lmaj promast
CC(NC(=O)CC(c1ccccc1)c1cc(Cl)ccc1O)c1ccccc1 (stereo not given)	0.9	1	45	57	98*
CCC(=O)NC(c1ccccc1Cl)c1c(O)ccc2ccccc12 (stereo not given)	0.8	0.8	73	87	22
Cc1ccc(C)c(OCCCNC2CCCC2)c1C	1	1	.	.	97*
CC1CCc2c(nc3ncnn3c2N2CCN(c3ccccc3)CC2)C1 (stereo not given)	1	1.1	77	78	52*
CCOC(=O)Cc1csc(NC(=S)NC(=O)c2ccc([N+](=O)[O-])cc2)n1	0.9	0.9	99	93	75*
O=S(NCc1ccco1)C12CC3CC(CC(C3)C1)C2 (stereo not given)	2*	1.5	83	89	0
Cc1ccc(NS(=O)(=O)c2ccc(NC(=O)C(C)Sc3ccc(Cl)cc3)cc2)c(C)c1 (stereo not given)	1	0.8	47	63	92*
COCCN(C(=O)CCc1nnc(CCc2c[nH]c3ccccc23)o1)C(C)C	1	1	.	.	0
Cc1cc(C)cc(-n2c(C)cc(/C=C3\C(=N)N4N=C(CC(C)C)SC4=NC3=O)c2C)c1	1	0.8	89	90	3
Cc1cc(=O)[nH]c2c(C)c(N)ccc12	1	1	88	82	-6
c1ccc2cc(CN3CCOCC3)ccc2c1	1	1	97	90	54*
O=C(CSc1ccc2nnc(-c3ccc(F)cc3)n2n1)N1CCCc2ccccc21	1.1	0.9	64	80	8
O=c1[nH]c(/C=C\c2cccs2)nc(O)c1[N+](=O)[O-]	1.1	1.2	.	.	-9
Cc1c(N=Nc2c(-c3ccc([N+](=O)[O-])cc3)[nH]n(C(N)=S)c2=O)cccc1[N+](=O)[O-]	1	1	.	.	65*
CC[n+]1c(/C=C/Nc2ccccc2)oc2ccccc21	0.9	1	47	44	96*
COc1cccc(/C=N/N2CCN(c3ccncc3S(=O)(=O)N3CCCCC3)CC2)c1	1	0.9	87	84	99*
O=C(COC(=O)CNC(=O)c1ccc(Cl)cc1)Nc1ccc2c(c1)OCCO2	0.9	1	93	84	57*
NC(=O)C1(c2ccccc2)CCOCC1	0.9	0.9	110	95	-5
COc1ccc(-c2csc3nc(C(C)(C)C)oc(=O)c23)cc1OC	1	1	.	.	9
Nc1c2c(nc3ccn(Cc4ccccc4)c(=O)c13)CCC2	0.9	0.9	52	49	89*
CCOCCCNC(=O)/C(C#N)=C/c1ccc(C(=O)OC)cc1	0.9	0.9	.	.	58*
COc1ccc(CCNC(=O)Cn2nnc(-c3ccccc3F)n2)cc1OC	1.1	1	92	80	-6
COC(=O)c1c(NC(=O)c2ccccc2[N+](=O)[O-])sc2c1CC(C)(C)NC2(C)C	1	1	77	75	96*
CC(=O)c1cc(C#N)c(N2CCCC2)nc1C	1.1	1.1	.	.	100*
O=c1c2ccccc2sn1-c1ccc(S(=O)(=O)N2CCCC2)cc1	0.9	0.6	85	81	-9
SMILES	PMI act satM6P	PMI act	HCT116 PTEN-null	HCT116 bCat-KO	Lmaj promast
CCOC(=O)c1c(C)nc2c(c(SC)nn2-c2ccccc2)c1N	0.9	1.1	86	96	3
N#C/C(=N\Nc1ccccc1[N+](=O)[O-])C(=N)N1CCCCC1	0.9	1	.	.	-3
CCCn1c(=O)c2ccccc2n2c(SCc3cc(=O)n4ccsc4n3)nnc12	.	.	.	.	2
CC(=O)Nc1ccc(S(=O)(=O)N2c3ccccc3C(C)=CC2(C)C)cc1	0.9	0.8	.	.	100*
COc1ccc(Nc2ncnc3ccccc23)c(OC)c1	0.9	1	81	92	11
CN1CCN(c2ccc(Cl)cc2NC(=O)c2ccc(S(=O)(=O)N3CCCCCC3)cc2)CC1	0.8	0.8	79	77	88*
COc1ccc(NS(=O)(=O)c2cc([N+](=O)[O-])ccc2N/N=C\c2c(C)[nH]c3ccccc23)cc1	1	1	3.8*	14	98*
COc1ccc(/C=N/OCC(=O)NC(c2ccccc2)c2ccccc2)cc1OC	0.8	0.9	20	17	100*
COc1cc(NC(=O)c2ccc(C)cc2)c(OC)cc1NC(=O)CN1CCCCC1	0.9	0.9	85	80	62*
COc1cccc(N(C(=O)c2ccco2)C(C(=O)NC2CCCC2)c2cccnc2)c1 (stereo not given)	1	1	101	102	-2
N=c1c(C(=O)NCc2ccc(F)cc2)cc2c(=O)n3ccccc3nc2n1Cc1cccnc1	1	1.1	62	79	71*
CCc1ccc(-c2ccc(C(=O)C(F)(F)F)[nH]2)cc1	0.9	1	97	121	2
Cc1nc2ccc(NC(=O)N(C)c3ccccc3)cc2s1	1	1	96	95	-6
Cc1cc(CN2CCCC(CO)(Cc3cccc(Cl)c3)C2)n[nH]1 (stereo not given)	1	1	.	.	29
Cc1c(Cl)cccc1NC(=O)c1cccc(OC(F)F)c1	1.1	1.1	87	99	99*
CCCCOCC(O)CN1CCN(C(C)=O)CC1 (stereo not given)	1	0.9	108	97	-7
COc1ccccc1C(=O)N(Cc1nc(-c2ccc(Cl)cc2)no1)C(C)C	0.9	0.9	61	51	13
O=S(=O)(c1ccc(Cl)cc1)N1CCC(O)(CN2CCN(Cc3ccccc3)CC2)CC1	1	1	.	.	100*
Cc1nnc(NC(=O)C2c3ccccc3Oc3ccccc32)s1	1	1	86	73	-2
Cc1ccccc1Nc1nc(N)nc(CSCC(=O)Nc2cccc(Br)c2)n1	1	0.9	96	92	81*
Cc1ccc(OCCN2CCN(C)CC2)c([N+](=O)[O-])c1	1.1	1	97	101	95*
Cc1ccc(C)c(NC(=O)c2ccccc2O)c1	0.9	0.9	81	82	16
CC1CCCC(C)N1C(=O)Cn1cnc2cc([N+](=O)[O-])ccc2c1=O (stereo not given)	1	1	.	.	9
O=C(NCCN1CCN(C(=O)c2cccs2)CC1)C(=O)Nc1ccc(Br)cc1	1.1	1	66	55	73*
COc1ccc(-c2coc3cc4oc(=O)cc(C)c4cc23)cc1F	1.1	1	29	32	-2
Cc1ccc(N(CC(=O)NCCSCc2ccco2)S(=O)(=O)c2ccc(F)cc2)cc1	0.8	0.8	.	.	69*
O=C(Nc1nnc(-c2ccccc2)o1)C1CCCCC1	0.9	0.9	68	81	26
COc1ccc(C2CC(=O)c3cnc(NC(=O)c4ccccc4OC)nc3C2)c(OC)c1 (stereo not given)	1	1	81	74	86*
O=C(c1ccc(Br)cc1)N1CCCC(c2nc(-c3cccs3)no2)C1 (stereo not given)	0.9	0.9	.	.	67*
